From ChEMBL document CHEMBL1157699, “New small-size peptides possessing antifungal activity” (Bioorg Med Chem, 2010) come the findings set out here.

By inhibition is commonly meant the share of the control response that was lost under treatment. The MIC50 is the lowest concentration that inhibits either 50% of growth or 50% of the strains tested, depending on the study. In general, MIC80 refers to an inhibitory concentration at the 80% level, which refers to growth in some studies and to a panel of isolates in others.

In data set [1] the test system is Cryptococcus neoformans. Put plainly: Antifungal activity against Cryptococcus neoformans ATCC 32264 assessed as inhibition of fungal growth at 50 uM after 48 hrs by microbroth dilution method. Format: functional. To be noted: ATCC 32264, 48 h. In outline:
(§1)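 Cryptococcus run by CLSI M-27 A2 microbroth dilution in RPMI-1640. Peptide was diluted from DMSO stock to final 200, 100, 50, 25, 12.5, 6.25 and 3.125 µM. Inoculum was 1–5 × 10^3 CFU/ml from 24 h, 35 °C Sabouraud-chloramphenicol slants. Incubation was 48 h at 35 °C, moist and dark. % inhibition was taken from OD405 against a DMSO-containing growth control. Amphotericin B served as the positive control; tests in duplicate.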

The nature of data set [2]: Toxicity in Poecilia reticulata assessed as mortality at 16.4 ug/ml after 48 hrs. Format: organism-based. The note with it: in vivo, read-out: Activity. In outline:
(§2)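 Acute toxicity in guppy (P. reticulata): 10 fish per concentration held in jars with the test solution for 96 h. Peptide added from aqueous stock diluted in DMSO to the final concentration. Dead fish counted and removed every 24 h, and condition noted. Percent mortality recorded at 96 h. Two experiments, each in triplicate.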

Data set [3] is described as follows: Toxicity in Poecilia reticulata assessed as mortality at 16.4 ug/ml after 96 hrs. The note with it: in vivo, read-out: Activity. Format: organism-based. In outline: as §2
Data set [4] concerns Candida albicans. As to the kind of experiment: Antifungal activity against Candida albicans ATCC 10231 assessed as inhibition of fungal growth at 50 uM after 24 hrs by microbroth dilution method. It counts as functional. To be noted: ATCC 10231, 24 h. In outline:
(§3)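 CLSI M-27 A2 broth microdilution in RPMI-1640. Peptides were taken from DMSO stocks to final 200–3.125 µM (twofold series). Inoculum was 1–5 × 10^3 CFU/ml from 24 h Sabouraud-chloramphenicol slant cultures at 35 °C. Plates were incubated 24 h at 35 °C in a moist dark chamber. OD405 was read, and % inhibition was taken against a DMSO-matched growth control. Amphotericin B served as the positive control; duplicates.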
Background: Broth dilution looks for growth in wells or tubes with falling amounts of substance.

Data set [5] concerns Candida albicans. Put plainly: Antifungal activity against Candida albicans ATCC 10231 assessed as inhibition of fungal growth after 24 hrs by microbroth dilution method. It counts as functional. The note with it: ATCC 10231, 24 h; for MIC: read-out: MIC100. In outline: as §3
Data set [6] in a line: Toxicity in Poecilia reticulata assessed as mortality at 16.4 ug/ml after 72 hrs. Format: organism-based. To be noted: in vivo, read-out: Activity. Summed up:
as §2

The subject of data set [7] is Cryptococcus neoformans. Put plainly: Antifungal activity against Cryptococcus neoformans ATCC 32264 assessed as inhibition of fungal growth at 12.5 uM after 48 hrs by microbroth dilution method. It counts as functional. The note with it: ATCC 32264, 48 h. In outline:
as §1

The test system of data set [8] is Cryptococcus neoformans. Put plainly: Antifungal activity against Cryptococcus neoformans ATCC 32264 assessed as inhibition of fungal growth at 100 uM after 48 hrs by microbroth dilution method. To be noted: ATCC 32264, 48 h. Format: functional. Summed up:
as §1

The subject of data set [9] is Candida albicans. As to the kind of experiment: Antifungal activity against Candida albicans ATCC 10231 assessed as inhibition of fungal growth at 12.5 uM after 24 hrs by microbroth dilution method. It counts as functional. The note with it: ATCC 10231, 24 h. In outline:
as §3

Data set [10] concerns Cryptococcus neoformans. Put plainly: Antifungal activity against Cryptococcus neoformans ATCC 32264 assessed as inhibition of fungal growth at 200 uM after 48 hrs by microbroth dilution method. It counts as functional. To be noted: ATCC 32264, 48 h. Summed up:
as §1

Data set [11] relates to Cryptococcus neoformans. As to the kind of experiment: Antifungal activity against Cryptococcus neoformans ATCC 32264 assessed as inhibition of fungal growth after 48 hrs by microbroth dilution method. It counts as functional. The note with it: ATCC 32264, 48 h; for MIC: read-out: MIC100. Summed up:
as §1

For data set [12], the system named is Candida albicans. As to the kind of experiment: Antifungal activity against Candida albicans ATCC 10231 assessed as inhibition of fungal growth at 100 uM after 24 hrs by microbroth dilution method. To be noted: ATCC 10231, 24 h. Format: functional. Summed up: as §3
Data set [13] has as its system Cryptococcus neoformans. As to the kind of experiment: Antifungal activity against Cryptococcus neoformans ATCC 32264 assessed as inhibition of fungal growth at 25 uM after 48 hrs by microbroth dilution method. Format: functional. To be noted: ATCC 32264, 48 h. Summed up: as §1
Data set [14] in a line: Toxicity in Poecilia reticulata assessed as mortality at 16.4 ug/ml after 24 hrs. It counts as organism-based. The note with it: in vivo, read-out: Activity. Summed up: as §2
In data set [15] the test system is Candida albicans. As to the kind of experiment: Antifungal activity against Candida albicans ATCC 10231 assessed as inhibition of fungal growth at 25 uM after 24 hrs by microbroth dilution method. It counts as functional. The note with it: ATCC 10231, 24 h. Summed up: as §3
The test system of data set [16] is Candida albicans. Put plainly: Antifungal activity against Candida albicans ATCC 10231 assessed as inhibition of fungal growth at 200 uM after 24 hrs by microbroth dilution method. The note with it: ATCC 10231, 24 h. Format: functional. Summed up:
as §3

Data set [17] is described as follows: Toxicity in Poecilia reticulata assessed as mortality at 13.6 ug/ml after 96 hrs. It counts as organism-based. The note with it: in vivo, read-out: Activity. Summed up:
as §2

Data set [18] in a line: Toxicity in Poecilia reticulata assessed as mortality at 13.6 ug/ml after 24 hrs. It counts as organism-based. To be noted: in vivo, read-out: Activity. Summed up:
as §2

Data set [19] in a line: Toxicity in Poecilia reticulata assessed as mortality at 13.6 ug/ml after 72 hrs. To be noted: in vivo, read-out: Activity. Format: organism-based. In outline: as §2
The nature of data set [20]: Toxicity in Poecilia reticulata assessed as mortality at 13.6 ug/ml after 48 hrs. Format: organism-based. To be noted: in vivo, read-out: Activity. In outline: as §2
Data set [21] can be described thus: Toxicity in Poecilia reticulata assessed as mortality at 22.8 ug/ml after 24 hrs. Format: organism-based. To be noted: in vivo, read-out: Activity. Summed up:
as §2

The nature of data set [22]: Toxicity in Poecilia reticulata assessed as mortality at 22.8 ug/ml after 96 hrs. The note with it: in vivo, read-out: Activity. Format: organism-based. In outline:
as §2

Data set [23] is described as follows: Toxicity in Poecilia reticulata assessed as mortality at 22.8 ug/ml after 72 hrs. Format: organism-based. The note with it: in vivo, read-out: Activity. Summed up:
as §2

A short description of data set [24]: Toxicity in Poecilia reticulata assessed as mortality at 22.8 ug/ml after 48 hrs. It counts as organism-based. The note with it: in vivo, read-out: Activity. Summed up:
as §2

On to H-RQIRRWWQW-NH2, for which the inhibition at 50 µM in the data set on Cryptococcus neoformans [1] and in the data set with Candida albicans [4] was 100% throughout. Also, in data set [2], the mortality at 48 h, 16.4 ug/ml stood at 0%. Besides, in [3], the mortality at 96 h, 16.4 ug/ml worked out at 0%. The MIC50 in the data set with Candida albicans [5] was at most 25 µM; with Cryptococcus neoformans [11], at most 12.5 µM. The MIC in the data set with Candida albicans [5] was determined as 50 µM; in the data set with Cryptococcus neoformans [11], 25 µM. For the same substance, the mortality at 72 h, 16.4 ug/ml in [6] came to 0%. The inhibition at 12.5 µM with Cryptococcus neoformans [7] was 83.3%; in the data set with Candida albicans [9] it was 19.1%. The inhibition at 100 µM in the data set on Cryptococcus neoformans [8] and in the data set on Candida albicans [12] was 100% each time. In addition, the inhibition at 200 µM in the data set on Cryptococcus neoformans [10] and with Candida albicans [16] was 100% in each case. Besides, the MIC80 in the data set with Cryptococcus neoformans [11] was at most 12.5 µM. Further, the inhibition at 25 µM in the data set on Cryptococcus neoformans [13] came to 100%; in the data set on Candida albicans [15] it was 50.7%. For the same substance, in data set [14], the mortality at 24 h, 16.4 ug/ml turned out to be 0%.

Regarding H-RQIRRWWQWRR-NH2, the inhibition at 50 µM in the data set with Cryptococcus neoformans [1] and with Candida albicans [4] was 100% throughout. Also, the MIC50 in the data set with Candida albicans [5] was at most 25 µM; with Cryptococcus neoformans [11], at most 12.5 µM. Also, the MIC in the data set on Candida albicans [5] came to 50 µM; with Cryptococcus neoformans [11], 25 µM. In addition, the mortality at 96 h, 13.6 ug/ml in data set [17] was found to be 0%. For the same substance, the mortality at 24 h, 13.6 ug/ml in data set [18] was found to be 0%. The figures for the inhibition at 12.5 µM in the data set on Cryptococcus neoformans [7] and in the data set with Candida albicans [9] were 51.2% and 22.9%, respectively. In addition, the inhibition at 100 µM with Cryptococcus neoformans [8] and with Candida albicans [12] was 100% throughout. In addition, in data set [19], the mortality at 72 h, 13.6 ug/ml is 0%. Moreover, the inhibition at 200 µM with Cryptococcus neoformans [10] and in the data set with Candida albicans [16] was 100% in each case. Also, the results for the inhibition at 25 µM in the data set with Cryptococcus neoformans [13] and with Candida albicans [15] were 100% and 46.6%, respectively. For the same substance, in [20], the mortality at 48 h, 13.6 ug/ml stood at 0%.

Regarding H-RQWKKWWQWRR-NH2, the inhibition at 50 µM in the data set with Cryptococcus neoformans [1] and in the data set with Candida albicans [4] was 100% throughout. The MIC50 was at most 25 µM with Candida albicans [5] and at most 12.5 µM in the data set with Cryptococcus neoformans [11]. Further, the MIC in the data set on Candida albicans [5] came to 50 µM; with Cryptococcus neoformans [11] it was 25 µM. Also, the mortality at 24 h, 22.8 ug/ml in [21] came out at 0%. In addition, the inhibition at 12.5 µM in the data set on Cryptococcus neoformans [7] came to 66.2%; with Candida albicans [9] it was 35.7%. For the same substance, the inhibition at 100 µM in the data set on Cryptococcus neoformans [8] and in the data set with Candida albicans [12] was 100% throughout. Moreover, in [22], the mortality at 96 h, 22.8 ug/ml came to 0%. The inhibition at 200 µM in the data set with Cryptococcus neoformans [10] and in the data set with Candida albicans [16] was 100% throughout. The mortality at 72 h, 22.8 ug/ml in [23] worked out at 0%. The mortality at 48 h, 22.8 ug/ml in [24] came out at 0%. In addition, the inhibition at 25 µM in the data set on Cryptococcus neoformans [13] worked out at 100%; in the data set on Candida albicans [15] it was 67.9%.
